We go through four compounds from ChEMBL document CHEMBL1154573, “New 7,20:14,20-diepoxy ent-kauranoids from Isodon xerophilus” (J Nat Prod, 2000).

Values after ≈ are worked out from the molar mass of the structure shown.

Common to all, as to format: functional, cell-based
The subject of one assay is K562. Kind of assay: Cytotoxicity against human K562 cells after 48 hrs by MTT assay. Particulars: K562, 48 h. A digest of the protocol:
(§1)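 MTT reduction assay. Cells in log-phase growth were seeded at 4 × 10⁴ cells/mL and exposed in four replicates to drug at 10⁻⁴–10⁻⁸ mol/L for 48 h at 37 °C in humidified 5% CO₂. MTT (5 mg/mL solution) was then added for a further 4 h. Formazan was dissolved in 10% SDS–5% isobutanol–HCl for 12 h at room temperature. OD was read at 570 and 630 nm, and IC50 was derived. Negative controls were saline or 1% or 0.1% DMSO.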
(In general: Formazan colour is commonly taken as a measure of viable cells.)

Another assay concerns HL-60. Kind of assay: Cytotoxicity against human HL60 cells after 48 hrs by MTT assay. Particulars: HL-60, 48 h. A digest of the protocol:
as §1

The next assay has as its system MKN-28. Kind of assay: Cytotoxicity against human MKN28 cells after 48 hrs by MTT assay. Particulars: MKN-28, 48 h. In a few lines: as §1
Assay [1] is described as follows: Cytotoxicity against human HCT cells after 48 hrs by MTT assay. In a few lines: as §1

What is called IC50 is the point on the concentration scale where inhibition reaches its midpoint. Regarding `C=C1C(=O)[C@@]23[C@@H]4O[C@H]5O[C@@]2(O)[C@@H](O)[C@@H]2C(C)(C)CCC[C@]52[C@@H]3[C@@H](O)C[C@@H]14` [MACROCALIN B], the half-maximal inhibitory concentration (IC50) in the assay on K562 worked out at 8.07 mg/L (≈ 22.3 µM); with HL-60, 2.05 mg/L (≈ 5.66 µM); with MKN-28, 1.68 mg/L (≈ 4.64 µM).

In the case of `C=C1C(=O)[C@@]23[C@@H]4O[C@H]5O[C@@]2(O)[C@@H](O)[C@@H]2C(C)(C)CCC[C@]52[C@@H]3CC[C@@H]14` [XEROPHILUSIN B], the values for the IC50 in the assay with K562, in the assay with HL-60 and with MKN-28 were 0.73 mg/L (≈ 2.11 µM), 0.29 mg/L (≈ 0.837 µM) and 0.17 mg/L (≈ 0.491 µM), respectively.

On to `O=C1c2c(O)ccc(O)c2C(=O)c2c(NCCNCCO)ccc(NCCNCCO)c21` [MITOXANTRONE], for which the half-inhibitory concentration (IC50) in the assay with K562 is 0.0334 mg/L (≈ 0.0751 µM); in the assay with HL-60, 0.29 mg/L (≈ 0.652 µM); in assay [1], 1.54 mg/L (≈ 3.46 µM); in the assay with MKN-28, 0.02 mg/L (≈ 0.045 µM).

On to `C=C1C(=O)[C@@]23[C@@H]4O[C@H]5O[C@@]2(O)[C@@H](O)[C@@H]2C(C)(C)CCC[C@]52[C@@H]3[C@@H](OC(C)=O)C[C@@H]14` [XEROPHILUSIN A], for which the concentration for half-maximal inhibition (IC50) in the assay on K562 came to 2.22 mg/L (≈ 5.49 µM); with HL-60, 0.45 mg/L (≈ 1.11 µM); in the assay with MKN-28, 0.12 mg/L (≈ 0.297 µM).
